From PubChem
TAAR1 ag – human TAAR1 agonists, primary screen, Fluo-8 calcium fluorescence, CHO RD-HGA16 cells | Trace amine-associated receptor 1 (Homo sapiens), Q96RJ0 | activation, % at 3 µM | 360,000 compounds, 0.99% hits | vehicle wells 0%, saturating PEA agonist 100%;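 active = activation above the mean activation of all test compounds in the run plus 3 SD, cut at about 38% in these data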
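Assay system: CHO-derived RD-HGA16 cells with stable Gα16 and human TAAR1; timing: 17-24 h seeding, 75 min 37 °C dye, 30 min RT; read-out: % activation from peak over basal fluorescence ratio, DMSO-to-PEA scaled; measured by: kinetic Fluo-8 calcium fluorescence; benchmarks: low control DMSO, high control PEA (EC100); doses: 3 µM single concentration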
CHO parental Ca – ATP-evoked calcium signal inhibitors, parental CHO, primary screen, counter-screen for OX1R antagonist project, cell-based, fluorescence, Fluo-8 calcium dye. inhibition, % at 5.6 µM. AID 463079, 2010. parental CHO-K1, ATP-induced calcium, Fluo-8 fluorescence. 330,000 compounds, 0.63% hits;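 active = inhibition above that plate's mean sample inhibition plus 3 SD, cut at about 26% in these data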
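Measured by: calcium-sensitive Fluo-8 fluorescence / Test system: CHO parental line / Controls: ATP-challenged DMSO wells low, unchallenged DMSO wells high / Measure: % inhibition / Compound: single nominal dose of 5.6 µM per compound / Replicates: single well per compound, no replicates / Reagent: ATP as calcium-mobilizing challenge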
OX1R antag-1 – OX1R (HCRTR1) antagonists, primary screen, fluorescence, CHO/OX1R cells, Fluo-8 calcium, orexin A. inhibition, % at 5 µM. 330,000 compounds, 0.43% hits. Fluo-8 calcium fluorescence. Orexin/Hypocretin receptor type 1 (Homo sapiens), O43613. AID 434989, 2010;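 active = inhibition above its plate's threshold, mean inhibition of all tested compounds on the plate plus 3 SD, cut at about 37% in these data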
Target sequence (O43613 whole entry, looked up): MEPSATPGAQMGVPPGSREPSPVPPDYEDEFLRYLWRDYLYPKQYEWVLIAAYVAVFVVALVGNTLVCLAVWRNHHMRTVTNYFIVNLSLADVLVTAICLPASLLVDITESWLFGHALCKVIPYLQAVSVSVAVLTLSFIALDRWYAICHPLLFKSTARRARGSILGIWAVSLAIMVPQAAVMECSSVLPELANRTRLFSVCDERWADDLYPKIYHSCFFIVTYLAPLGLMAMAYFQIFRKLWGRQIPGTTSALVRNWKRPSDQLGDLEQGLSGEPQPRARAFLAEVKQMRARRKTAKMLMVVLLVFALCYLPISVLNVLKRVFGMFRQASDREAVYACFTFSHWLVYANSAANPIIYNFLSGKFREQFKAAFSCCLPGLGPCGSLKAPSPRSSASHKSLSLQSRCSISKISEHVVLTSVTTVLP
GPR7 antagonist – GPR7 receptor antagonists, primary screen, cell-based, fluorescence, single concentration; inhibition, % at 4.4 µM; Neuropeptides B/W receptor type 1 (Homo sapiens), P48145; GPR7-expressing cells, fluorescence antagonist assay; 290,000 compounds, 1.1% hits; in the data active = inhibition above about 16%, passing the limit was not always enough;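 note: cells stimulated with the agonist NPW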
Target sequence (P48145 whole entry, looked up): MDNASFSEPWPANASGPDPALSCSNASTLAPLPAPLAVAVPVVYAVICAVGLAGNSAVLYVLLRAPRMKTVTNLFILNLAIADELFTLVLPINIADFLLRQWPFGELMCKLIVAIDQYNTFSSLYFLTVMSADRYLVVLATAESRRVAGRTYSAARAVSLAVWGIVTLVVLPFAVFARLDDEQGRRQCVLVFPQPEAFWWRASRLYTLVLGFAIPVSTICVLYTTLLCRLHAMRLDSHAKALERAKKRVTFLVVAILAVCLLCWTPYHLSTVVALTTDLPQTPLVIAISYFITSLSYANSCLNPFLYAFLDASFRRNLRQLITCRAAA
OX1R antag-2 – antagonists of human orexin 1 receptor (OX1R); OX1R-expressing cells, FRET antagonist read-out; inhibition, % at 6.6 µM; 330,000 compounds, 1.8% hits; AID 485270, 2010; in the data active = inhibition mostly above about 38%, no sharp cut-off; inactive = mostly below about 40%
TAAR1 antag – human TAAR1 antagonists, primary screen, Fluo-8 calcium fluorescence, CHO RD-HGA16 cells. Trace amine-associated receptor 1 (Homo sapiens), Q96RJ0. antagonist. inhibition, % at 3 µM. 360,000 compounds, 1.5% hits;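 active = inhibition above a per-plate cutoff, the mean inhibition of test compounds on that plate plus 3 SD, cut at about 49% in these data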
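Assay system: CHO-derived RD-HGA16 cells stably expressing human TAAR1 plus Gα16. Timing: 140 s kinetic read after compound, 140 s after agonist. Technique: kinetic Fluo-8 calcium fluorescence measurement. Measure: % inhibition of agonist calcium response.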
TAAR1 ag conf – human TAAR1 agonists, retest of hits, confirmation, Fluo-8 calcium fluorescence, CHO RD-HGA16 cells | shares compounds with TAAR1 ag | scaled: DMSO 0%, maximal phenethylamine 100% | activation, % at 3 µM | 2,400 compounds, 82% hits | AID 651783, 2012;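 active = activation above a cutoff set at the run's mean compound activation plus 3 SD, cut at about 39% in these data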
Ga16 ag counter – nonselective calcium mobilization agonists, CHO-Ga16 cells, counter-screen for hTAAR1 agonist project, cell-based, fluorescence, CHO-Ga16 parental line | shares compounds with TAAR1 ag | Fluo-8 calcium fluorescence; normalized to maximal ATP response, DMSO zero | activation, % at 3 µM | 2,400 compounds, 50% hits | AID 651787, 2012;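 active = activation above the run cutoff, the mean activation over all tested wells plus 3 SD, cut at about 12% in these data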
TAAR1 desensitize – TAAR1 desensitization by agonist hits, confirmation, counter-screen for TAAR1 agonist project, cell-based, fluorescence, tachyphylaxis | shares compounds with TAAR1 ag | CHO RD-HGA16 hTAAR1, Fluo-8 calcium, beta-PEA response inhibition | 2,400 compounds, 46% hits | inhibition, % at 3 µM | AID 651951, 2012;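 active = inhibition above the run cutoff, the mean inhibition of all test compounds plus 3 SD, cut at about 49% in these data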;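 note: beta-PEA stimulus applied at its EC80; loss of beta-PEA calcium signal after compound pretreatment read as receptor desensitization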
Ga16 antag count – inhibition of ATP-evoked calcium response in CHO-Ga16 cells, counter-screen for TAAR1 agonist project, cell-based, fluorescence. 2,400 compounds, 39% hits. CHO-Ga16 ATP-induced calcium, Fluo-8 fluorescence. inhibition, % at 3 µM. shares compounds with TAAR1 ag. AID 651952, 2012;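 active = inhibition above the plate's mean compound inhibition plus 3 SD, computed per plate, cut at about 22% in these data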
Of the large screens only hits and unclear results are named; the others gave an inactive call (follow-up assays come after a bar, where shown). A selection: hits, their analogues and other compounds. The true share with any hit is near 4.6%.

Cc1cc(NC(=O)c2cccc([N+](=O)[O-])c2)no1	none
c1ccc2c(-c3ccc(OCCN4CCCCC4)cc3)c(-c3ccsc3)sc2c1	TAAR1 ag 47 (no result: GPR7 antagonist) | TAAR1 ag conf 49 | Ga16 ag counter 25 | TAAR1 desensitize 51 | Ga16 antag count 43
Nc1nc(SCC(=O)Nc2ccc(OCc3ccccc3)cc2)n[nH]1	none
O=C(CCN1CCCC1Cc1ccccc1)c1ccc2c(c1)OCCO2 (centres undefined)	TAAR1 ag 87, TAAR1 antag 73 | TAAR1 ag conf 101 | Ga16 ag counter inactive | TAAR1 desensitize 85 | Ga16 antag count inactive
O=C(COc1c(F)c(F)c(C(F)(F)F)c(F)c1F)Nc1ccc(N2CCOCC2)c(Cl)c1	none
COc1ccccc1CCNC(=O)CCn1nc(C)c2c(C)n(-c3ccccc3)nc2c1=O	TAAR1 ag 58 | TAAR1 ag conf 71 | Ga16 ag counter inactive | TAAR1 desensitize inactive | Ga16 antag count inactive
O=C(Cc1ccc(S(=O)(=O)N2CCOCC2)s1)Nc1nc2c(s1)CCCC2	none
CCN(C(=O)c1cc(Cl)ccc1OC)c1ccccc1C	none
COc1ccc(CC(N)c2csc(Nc3nncc4ccccc34)n2)cc1 (centres undefined)	TAAR1 ag 61 (no result: CHO parental Ca, OX1R antag-1, GPR7 antagonist, OX1R antag-2) | TAAR1 ag conf 82 | Ga16 ag counter 34 | TAAR1 desensitize 52 | Ga16 antag count 32
O=C(NCc1ccccc1)C1c2ccccc2OCC(=O)N1Cc1ccc2c(c1)OCO2 (centres undefined)	none (no result: CHO parental Ca, OX1R antag-1, GPR7 antagonist, OX1R antag-2)
OCC(CO)(CO)n1cnnn1	none
CC(Oc1ccc(Br)cc1)C(=O)Nc1ccc(S(=O)(=O)N(C)C2CCN(C)CC2)cc1 (centres undefined)	TAAR1 ag 140, CHO parental Ca 51, TAAR1 antag 99 (no result: GPR7 antagonist) | TAAR1 ag conf 140 | Ga16 ag counter 100 | TAAR1 desensitize 102 | Ga16 antag count 82
CCCCCCCCN1C(=O)[C@H](CC(=O)NCCc2ccccc2OC)C[C@@]2(C(=O)OCC)CCC=C12	TAAR1 ag 59 (no result: CHO parental Ca, OX1R antag-1, GPR7 antagonist, OX1R antag-2) | TAAR1 ag conf 80 | Ga16 ag counter inactive | TAAR1 desensitize inactive | Ga16 antag count inactive
CC(C)NC(=O)N(C)C[C@@H]1Oc2c(NS(=O)(=O)c3ccccc3)cccc2C(=O)N([C@@H](C)CO)C[C@@H]1C	none (no result: GPR7 antagonist)
COc1ccc(C)cc1NC(=O)CSc1ccc(-c2sc(C)nc2C)nn1	none
O=C(CN1CCc2ccccc2C1)Nc1ccccc1C(F)(F)F	TAAR1 ag 56 | TAAR1 ag conf 75 | Ga16 ag counter inactive | TAAR1 desensitize 52 | Ga16 antag count inactive
CCOc1ccccc1C(c1c(C)n(C)n(-c2ccccc2)c1=O)c1c(C)n(C)n(-c2ccccc2)c1=O	none
Cc1ccc(C(=O)Nc2nc(C(N)Cc3ccc(C(F)(F)F)cc3)cs2)cc1 (centres undefined)	TAAR1 ag 65 (no result: CHO parental Ca, OX1R antag-1, GPR7 antagonist, OX1R antag-2) | TAAR1 ag conf 52 | Ga16 ag counter 29 | TAAR1 desensitize inactive | Ga16 antag count 43
CC1CCN(c2ccc3c(c2)S(=O)(=O)c2cccc(C(=O)NCc4cccc(F)c4)c2C3=O)CC1	TAAR1 ag 67, TAAR1 antag 91 (no result: GPR7 antagonist) | TAAR1 ag conf inactive | Ga16 ag counter 36 | TAAR1 desensitize 60 | Ga16 antag count 62
COc1ccc(/C=C/C(=O)Nc2ccccc2C(F)(F)F)cc1	TAAR1 ag 48 | TAAR1 ag conf inactive | Ga16 ag counter inactive | TAAR1 desensitize inactive | Ga16 antag count inactive
NC(N)=N/N=C(\N=Nc1ccccc1)c1ccc(Cl)cc1	TAAR1 ag 49 (no result: CHO parental Ca, OX1R antag-1, GPR7 antagonist, OX1R antag-2) | TAAR1 ag conf 76 | Ga16 ag counter 38 | TAAR1 desensitize 77 | Ga16 antag count 50
CS(=O)(=O)N1CCN(c2ccccc2NC(=O)c2ccc([N+](=O)[O-])o2)CC1	none
CC1CCCCC12NC(=O)N(CC(=O)N1CCN(C(=O)c3cccs3)CC1)C2=O (centres undefined)	none (no result: GPR7 antagonist)
Cn1c(O)c(/C=C2\C=Nc3ccccc32)sc1=Nc1ccc(C(=O)O)cc1	none
CCCCCCCCN1C(=O)[C@H](CC(=O)NCCc2ccccc2OC)C[C@@]2(C(=O)OC)CCCCC=C12	TAAR1 ag 51 (no result: CHO parental Ca, OX1R antag-1, GPR7 antagonist, OX1R antag-2) | TAAR1 ag conf 81 | Ga16 ag counter inactive | TAAR1 desensitize 65 | Ga16 antag count inactive
O=C(CCN1CCC(c2ccccc2)C1)c1cccs1 (centres undefined)	TAAR1 ag 100, TAAR1 antag 92 | TAAR1 ag conf 100 | Ga16 ag counter inactive | TAAR1 desensitize 95 | Ga16 antag count inactive
O=C(Nc1ccc(F)cc1)N1CCc2ccccc2C1	TAAR1 ag 46 | TAAR1 ag conf 41 | Ga16 ag counter inactive | TAAR1 desensitize inactive | Ga16 antag count inactive
O=Nc1[nH]c(=O)c(/C=C(\O)c2ccccc2)nc1NO	none (no result: CHO parental Ca, OX1R antag-1, OX1R antag-2)
COCc1nnc(NC(=O)CSc2ccc(C)cc2)s1	none
Cc1nc(SC(C)C(=O)NCC2CCCO2)c2cc(-c3ccccc3)sc2n1 (centres undefined)	none (no result: GPR7 antagonist)
Cc1ccc(C(=O)NC(=S)NNC(=O)c2ccccc2O)cc1	TAAR1 ag 114 | TAAR1 ag conf 127 | Ga16 ag counter 97 | TAAR1 desensitize 77 | Ga16 antag count 45
CC(Sc1ccc(Cl)cc1)C(=O)Nc1ccc(S(=O)(=O)N2CCOCC2)cc1 (centres undefined)	TAAR1 ag 92, TAAR1 antag 50 | TAAR1 ag conf 90 | Ga16 ag counter 48 | TAAR1 desensitize 73 | Ga16 antag count 39
Cc1ccc(N2C(N)=C(C#N)C(c3cccs3)C3=C2CC(C)(C)CC3=O)cc1 (centres undefined)	TAAR1 ag 45 | TAAR1 ag conf 39 | Ga16 ag counter 12 | TAAR1 desensitize inactive | Ga16 antag count inactive
CCC(Oc1ccccc1F)C(=O)Nc1ccc2c(c1)n(C)c(=O)n2C (centres undefined)	none (no result: CHO parental Ca, OX1R antag-1, OX1R antag-2)
CCOC(=O)c1c(C)[nH]c(C)c1C(=O)COC(=O)/C=C/c1cccc(Cl)c1	none
COc1ccc(N2C(=O)c3ccccc3NC23CCCCC3)cc1	none
C(=N\n1cnnc1)/c1ccc(OCc2ccccc2)cc1	none
CN(C)CCOC1(Cc2ccc(F)cc2)CCC(C(C)(C)C)CC1 (centres undefined)	TAAR1 ag 56 (no result: CHO parental Ca, OX1R antag-1, GPR7 antagonist, OX1R antag-2) | TAAR1 ag conf 51 | Ga16 ag counter 34 | TAAR1 desensitize inactive | Ga16 antag count 23
